Legend:
NB-4 [1] = test: Antiproliferative activity against human NB4 cells assessed as inhibition of cell growth incubated for 48 hrs by CCK8 assay; type: functional, cell-based; details: NB-4, 48 h
How it was run: (§1)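 CCK-8 growth-inhibition assay in the malignant haematological lines MOLM-13, NB4 and Jeko-1 and in normal PBMC. Cells were treated across a range of doses and IC50 taken as the half-maximal growth-inhibitory concentration. Data are mean ± SD of triplicate samples, and experiments were repeated at least three times.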

MOLM-13 [2] = test: Induction of apoptosis in human MOLM-13 cells assessed as early apoptotic cells at 10 uM incubated for 48 hrs by Annexin V-FITC/PI staining based flow cytometric analysis (reference value: 4.10%); type: functional
MCF7 = test: Antiproliferative activity against human MCF7 cells assessed as inhibition of cell proliferation; type: functional, cell-based
HeLa [3] = test: Antiproliferative activity against human HeLa cells assessed as cell growth inhibition at 10 uM incubated for 48 hrs by CCK8 assay relative to control; type: functional; details: read-out: GI
How it was run: (§2)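 Single-concentration screen of six cancer cell lines. Cells were exposed to 10 μM compound and growth was measured by CCK-8 assay. Results are reported as inhibition rate at 10 μM.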

JeKo-1 [4] = test: Antiproliferative activity against human JeKo-1 cells assessed as inhibition of cell growth incubated for 48 hrs by CCK8 assay; type: functional, cell-based; details: JeKo-1, 48 h; how it was run: as §1
U-251 = test: Antiproliferative activity against human U-251 cells assessed as cell growth inhibition at 10 uM incubated for 48 hrs by CCK8 assay relative to control; type: functional; details: read-out: GI; how it was run: as §2
HeLa [5] = test: Antiproliferative activity against human HeLa cells assessed as inhibition of cell proliferation; type: functional, cell-based
MOLM-13 [6] = test: Induction of apoptosis in human MOLM-13 cells assessed as late apoptotic cells at 10 uM incubated for 48 hrs by Annexin V-FITC/PI staining based flow cytometric analysis (reference value: 3.17%); type: functional
MOLM-13 [7] = test: Cell cycle arrest in human MOLM-13 cells assessed as accumulation of G2/M phase cells at 10 uM incubated for 24 hrs by RNase A/PI staining based flow cytometry analysis (reference value: 11.74%); type: functional
[8] = Antiproliferative activity against Renal 1983 cells (unknown origin) assessed as inhibition of cell proliferation; type: functional, cell-based; details: Renal 1983 cell
MOLM-13 [9] = test: Antiproliferative activity against human MOLM-13 cells assessed as inhibition of cell growth incubated for 48 hrs by CCK8 assay; type: functional, cell-based; details: MOLM-13, 48 h; how it was run: as §1
JeKo-1 [10] = test: Antiproliferative activity against human JeKo-1 cells assessed as cell growth inhibition at 10 uM incubated for 48 hrs by CCK8 assay relative to control; type: functional; details: read-out: GI; how it was run: as §2
MOLM-13 [11] = test: Cell cycle arrest in human MOLM-13 cells assessed as accumulation of G0/G1 phase cells at 10 uM incubated for 24 hrs by RNase A/PI staining based flow cytometry analysis (reference value: 38.14%); type: functional
NB-4 [12] = test: Antiproliferative activity against human NB4 cells assessed as cell growth inhibition at 10 uM incubated for 48 hrs by CCK8 assay relative to control; type: functional; details: read-out: GI; how it was run: as §2
MOLM-13 [13] = test: Antiproliferative activity against human MOLM-13 cells assessed as cell growth inhibition at 10 uM incubated for 48 hrs by CCK8 assay relative to control; type: functional; details: read-out: GI; how it was run: as §2
A549 = test: Antiproliferative activity against human A549 cells assessed as cell growth inhibition at 10 uM incubated for 48 hrs by CCK8 assay relative to control; type: functional; details: read-out: GI; how it was run: as §2
MOLM-13 [14] = test: Cell cycle arrest in human MOLM-13 cells assessed as accumulation of S phase cells at 10 uM incubated for 24 hrs by RNase A/PI staining based flow cytometry analysis (reference value: 50.12%); type: functional
MOLM-13 [15] = test: Induction of apoptosis in human MOLM-13 cells assessed as viable cells at 10 uM incubated for 48 hrs by Annexin V-FITC/PI staining based flow cytometric analysis (reference value: 92.24%); type: functional; details: read-out: Activity
MOLM-13 [16] = test: Induction of apoptosis in human MOLM-13 cells assessed as necrotic cells at 10 uM incubated for 48 hrs by Annexin V-FITC/PI staining based flow cytometric analysis (reference value: 0.48%); type: functional

Which IC50 (NB-4 [1]) does the source give for `COc1ccc2c(c1OC)C(=O)O[C@@H]2[C@H]1c2c(cc3c(c2OC)OCO3)CCN1C` [NOSCAPINE] here?
Its IC50 is over 20 µM.

And the Activity (MOLM-13 [2])?
Its Activity is 6.9%.

And the IC50 (MCF7)?
The IC50 was 42 µM.

And the inhibition of growth at 10 µM (HeLa [3])?
The inhibition of growth at 10 µM was under 5%.

And the IC50 (JeKo-1 [4])?
The IC50 was over 20 µM.

And the inhibition of growth at 10 µM (U-251)?
The inhibition of growth at 10 µM was under 5%.

What about the IC50 (HeLa [5]) of the same compound?
The IC50 was 25 µM.

What about the Activity (MOLM-13 [6]) of the same compound?
The Activity was 8.44%.

And the Activity (MOLM-13 [7])?
Its Activity is 13.8%.

What about the IC50 [8] of the same compound?
The IC50 was 39 µM.

And the IC50 (MOLM-13 [9])?
The IC50 was over 20 µM.

What about the inhibition of growth at 10 µM (JeKo-1 [10]) of the same compound?
Its inhibition of growth at 10 µM is under 5%.

What about the Activity (MOLM-13 [11]) of the same compound?
The Activity was 25.66%.

And the inhibition of growth at 10 µM (NB-4 [12])?
Its inhibition of growth at 10 µM is 26.7%.

And the inhibition of growth at 10 µM (MOLM-13 [13])?
Its inhibition of growth at 10 µM is 19%.

What about the inhibition of growth at 10 µM (A549) of the same compound?
The inhibition of growth at 10 µM was under 5%.

And the Activity (MOLM-13 [14])?
Its Activity is 60.54%.

And the viability at 10 µM (MOLM-13 [15])?
Its viability at 10 µM is 83%.

What about the Activity (MOLM-13 [16]) of the same compound?
Its Activity is 1.71%.
